INS promoter inh: inhibitors of insulin promoter-driven GFP, primary screen, imaging, TRM-6 cells (human fetal islet line), eGFP reporter, cell count; reporter expression induced with tamoxifen; inhibition, % at 2 µM; 130,000 tested, 0.9% active; AID 1273, 2008;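 active = inhibition above the mean plus 3 SD, with well images judged a real hit on visual review, cut at about 60% in these data, passing the limit was not always enough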
Measles CPE: compounds protecting cells from measles virus cytopathic effect, primary screen, measles RdRp inhibitor project, single point, MLSMR library, absorbance | Measles virus-infected cells, CPE protection | AID 841, 2007 | 140,000 tested, 1.5% active | protection (pct of control), % at 4 µM; in the data active = protection mostly above about 24%, no sharp cut-off; inactive = mostly below about 26%
MDM2 E3 inh: MDM2-luciferase reporter signal enhancers, primary screen, MDM2 E3 ligase inhibitor project, cell-based, luminescence, 1536-well; E3 ubiquitin-protein ligase Mdm2 (Homo sapiens), Q00987; cell-based MDM2 ubiquitination luciferase reporter, 2 h; 0 = plate control, 100 = twice control, blank-subtracted; signal enhancement, % at 5 µM; 210,000 tested, 0.11% active; AID 1230, 2008;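 active = signal enhancement of 30% or more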;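 also: luminescence tracks abundance of the self-degrading MDM2-luciferase fusion protein; higher signal means inhibition of MDM2 E3 ligase activity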
Target sequence (Q00987 whole entry, looked up, the tested form may be a part): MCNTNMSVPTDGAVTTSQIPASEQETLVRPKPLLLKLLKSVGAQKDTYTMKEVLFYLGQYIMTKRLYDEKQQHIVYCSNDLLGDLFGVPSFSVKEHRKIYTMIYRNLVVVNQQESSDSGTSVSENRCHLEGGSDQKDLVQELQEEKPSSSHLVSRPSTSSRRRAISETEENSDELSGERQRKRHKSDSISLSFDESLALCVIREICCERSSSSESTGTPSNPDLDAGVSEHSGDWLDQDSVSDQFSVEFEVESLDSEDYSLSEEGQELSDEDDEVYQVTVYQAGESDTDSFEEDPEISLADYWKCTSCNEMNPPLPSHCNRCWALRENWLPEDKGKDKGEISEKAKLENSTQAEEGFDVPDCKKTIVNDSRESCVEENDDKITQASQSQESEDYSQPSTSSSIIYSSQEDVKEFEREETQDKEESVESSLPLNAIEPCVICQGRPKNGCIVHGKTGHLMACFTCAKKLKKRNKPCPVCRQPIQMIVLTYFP
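Assay system: stable mammalian line carrying autodegrading MDM2–luciferase fusion reporter; amount: 2000 cells seeded into each well; buffer or medium: DMEM; benchmarks: plate control and blank wells; signal: luciferase luminescence; timing: 2 h compound exposure at 37 °C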
Yeast growth inh: growth inhibitors of yeast BB579 in restrictive medium, primary screen, yeast lifespan-shortening project, S. cerevisiae. 140,000 tested, 0.51% active. AID 804, 2007. inhibition, % at 10 µM. OD615, 48 h;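 active = inhibition above a set limit, 3 SD over the mean compound inhibition, cut at about 44% in these data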
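System: Saccharomyces cerevisiae DeaD strain BB579, replicative lifespan model yeast. Buffer or medium: restrictive glucose-based CSMM-D medium. Doses: one dose, 10 µM compound with 0.25% DMSO. Timing: 4 h preincubation and 48 h exposure at 30 °C. Detection: turbidity as optical density at 615 nm. Benchmarks: amphotericin B 10 µg/mL, positive.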
Yeast lifespan up: compounds extending yeast replicative lifespan, primary screen, S. cerevisiae, OD615; AID 775, 2007; S. cerevisiae growth with nicotinamide; deaD strain in restrictive glucose medium; inhibition of the nicotinamide effect, % at 10 µM; 130,000 tested, 0.68% active;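 active = inhibition above a set limit, placed 3 SD over the median of all compounds, cut at about 26% in these data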;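 also: 0% = nicotinamide-treated wells and 100% = cells grown without nicotinamide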
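assay system = DeaD-strain S. cerevisiae | buffer or medium = restrictive glucose medium | reagent = 1.5 mM nicotinamide | compound = 10 µM single point, 0.25% DMSO | incubation = 48 h compound exposure at 30 °C, humidified | signal = OD615 measurement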
RAM inhibit: inhibitors of the yeast RAM network, primary screen, dse1pr::URA3 reporter, 5-FOA selection; S. cerevisiae dse1pr::URA3 reporter, 5-FOA growth OD615, 2 d; analog-sensitive cbk1-as2 kinase mutant strain; inhibition, % at 50 µM; 190,000 tested, 1.8% active;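 active = inhibition above a set limit, 3 SD over mean compound inhibition, cut at about 8.4% in these data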;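 also: 0% = DMSO-only wells with no growth and 100% = 10 µM 1-NA-PP1 full growth; inhibition rescues growth on 5-FOA so higher OD means more RAM inhibition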
RAM 5-FOA: 5-FOA growth of efflux-deficient control yeast, dose response, counter-screen for RAM network inhibitor project, S. cerevisiae, OD615. shares compounds with RAM inhibit. S. cerevisiae efflux-deficient reporter strain, 5-FOA growth OD615, 2 days. max inhibition, %. 1,200 tested, under 10 active; call rule not given here;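 also: plate controls were vehicle for no effect and reference inhibitor for full effect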
* = called active by the depositor. Hits are enriched below; roughly 4% of the tested compounds scored in any of these assays.

How did C=CCn1c(SCc2cc(=O)n3ccsc3n2)nc2ccccc2c1=O do in these assays?
MDM2 E3 inh: 11.5; RAM inhibit: 13.7*; RAM 5-FOA: 8.8

How did O=C(CSc1ccc(Cl)cc1)N1CCN(c2c(Cl)cccc2[N+](=O)[O-])CC1 do in these assays?
INS promoter inh: 3.2; Measles CPE: 8.8; MDM2 E3 inh: 1.9; Yeast growth inh: -32.7; Yeast lifespan up: 3.3; RAM inhibit: 16.6*; RAM 5-FOA: 2.6

How did CCCc1nn(C)c(C(=O)Nc2ccc(C)c(C)c2)c1Cl do in these assays?
INS promoter inh: -9.1; Measles CPE: 39.0; MDM2 E3 inh: 1.9; Yeast growth inh: -8.1; Yeast lifespan up: -4.2; RAM inhibit: 22.3*; RAM 5-FOA: 2.2

What do the screens show for `CCC(CC)COC(=O)C(C#N)c1nc2ccccc2nc1N1CCOCC1` (stereo not drawn)?
Measles CPE: 3.4; MDM2 E3 inh: -13.3; Yeast growth inh: -13.7; Yeast lifespan up: -1.9; RAM inhibit: 16.4*; RAM 5-FOA: 4.2

Results for N=C1/C(=C\c2ccc(SCc3ccccc3)o2)C(=O)N=C2SC=NN12 ?
INS promoter inh: 33.3; MDM2 E3 inh: -1.7; RAM inhibit: 3.5

What do the screens show for `C/C(=N\NC(=O)c1cccnc1)c1ccc(OC2OCCOC2Oc2ccc(/C(C)=N/NC(=O)c3cccnc3)cc2)cc1` (stereo not drawn)?
MDM2 E3 inh: -22.9; RAM inhibit: 1.5

How did COCCCNC(=O)CN1C(=O)/C(=C\c2ccc(C)cc2)Sc2ccccc21 do in these assays?
INS promoter inh: -14.8; Measles CPE: 9.3; MDM2 E3 inh: -6.1; Yeast growth inh: -24.3; Yeast lifespan up: 1.3; RAM inhibit: 5.8

How did CC(=O)c1c(COC(=O)c2ccc(C)cc2)nc2ccccc2[n+]1[O-] do in these assays?
MDM2 E3 inh: -3.0

Results for Cc1ccccc1OCC(=O)OCC(=O)c1ccc(-c2ccccc2)cc1 ?
Measles CPE: 11.3; MDM2 E3 inh: -10.0; Yeast growth inh: -36.9; Yeast lifespan up: 10.5; RAM inhibit: 14.2*; RAM 5-FOA: 3.6

What do the screens show for `Brc1ccc(-c2csc(N3CCc4ccccc4C3)n2)cc1`?
INS promoter inh: -16.3; Measles CPE: 4.0; MDM2 E3 inh: -2.2; Yeast growth inh: -46.4; Yeast lifespan up: -5.8; RAM inhibit: 15.1*; RAM 5-FOA: 4.7

How did CCOC(=O)C1(CCc2ccccc2)CCN(C(=O)CCn2cncn2)CC1 do in these assays?
MDM2 E3 inh: -7.3; RAM inhibit: 1.9

Results for Cc1cc(C)cc(NC(=S)NCCSc2ccc(Cl)cc2)c1 ?
INS promoter inh: -9.4; Measles CPE: 23.3; MDM2 E3 inh: -2.0; Yeast growth inh: 1.0; Yeast lifespan up: -5.0; RAM inhibit: 12.6*; RAM 5-FOA: 6.8

How did O=S(=O)(Nc1ccc(-n2cccc2)cc1)c1ccc(Cl)c(Cl)c1 do in these assays?
MDM2 E3 inh: -2.1

How did O=C(Nc1ccc(F)cc1)c1sccc1SCc1cccc(C(F)(F)F)c1 do in these assays?
INS promoter inh: -27.3; Measles CPE: 7.1; MDM2 E3 inh: -3.3; Yeast growth inh: -40.5; Yeast lifespan up: -15.8; RAM inhibit: 14.5*; RAM 5-FOA: 3.1

Results for O=C(Cn1cnc2ccccc21)N/N=C/C(Br)=C/c1ccccc1 ?
Measles CPE: 25.9; MDM2 E3 inh: -1.8; Yeast growth inh: -25.0; Yeast lifespan up: 2.1; RAM inhibit: 0.0

What do the screens show for `CCOC(=O)c1ccc(NC(=O)N2CCN(c3cccc(OC)c3)CC2)cc1`?
MDM2 E3 inh: -6.8; RAM inhibit: 2.9

How did CCn1ncc(Br)c1C(=O)Nc1ccccc1OC do in these assays?
INS promoter inh: -12.5; MDM2 E3 inh: 20.6; RAM inhibit: -0.5

How did Cc1cc(OC(=O)c2cc(F)c(F)cc2Cl)nc(C)n1 do in these assays?
INS promoter inh: 29.7; Measles CPE: 5.1; MDM2 E3 inh: -6.5; Yeast growth inh: -26.2; Yeast lifespan up: -3.5; RAM inhibit: 0.2

How did CCOC(=O)C1=C(CSc2nc(-c3ccccc3)ccc2C#N)OC(N)=C(C#N)C1c1ccc(OC)cc1 (stereo not drawn) do in these assays?
INS promoter inh: -83.7; Measles CPE: 3.7; MDM2 E3 inh: -11.7; Yeast growth inh: -36.9; Yeast lifespan up: -11.8; RAM inhibit: 18.7*; RAM 5-FOA: 4.0

What do the screens show for `CSc1nc2ccccc2cc1/C=C(\C#N)c1cccc(C)c1`?
INS promoter inh: -13.5; Measles CPE: 2.3; MDM2 E3 inh: -8.4; Yeast growth inh: -19.3; Yeast lifespan up: -9.8; RAM inhibit: 12.8*; RAM 5-FOA: 5.1

How did COc1ccc(Nc2nc(Nc3ccc(OC)cc3OC)nc(N3CCN(C)CC3)n2)c(OC)c1 do in these assays?
INS promoter inh: -316.7; Measles CPE: 2.7; MDM2 E3 inh: -0.1; Yeast growth inh: -43.9; Yeast lifespan up: -2.8; RAM inhibit: -0.7

How did COC(=O)Cc1ccc(NC(=S)NCCSc2ccc(Cl)cc2)cc1 do in these assays?
MDM2 E3 inh: -7.7

What do the screens show for `CCCCn1c(SCC(=O)Nc2ccccc2C(F)(F)F)nc2ccsc2c1=O`?
INS promoter inh: 5.3; Measles CPE: 9.8; MDM2 E3 inh: -13.5; Yeast growth inh: -10.7; Yeast lifespan up: -1.7; RAM inhibit: 11.5*; RAM 5-FOA: 3.3

How did CC(C)OCCCNC(=O)c1c(N)n(/N=C/c2ccccn2)c2nc3ccccc3nc12 do in these assays?
Measles CPE: 3.4; MDM2 E3 inh: -22.7; Yeast growth inh: -12.6; Yeast lifespan up: -9.6; RAM inhibit: 11.6*; RAM 5-FOA: 7.8
